The source made the active and inactive calls. The calls are words filed in the database; no cut-off is given here.
How the values were obtained:
[1] = target: T1, 17-beta-hydroxysteroid dehydrogenase type 2 (Homo sapiens) (UniProt P37059); assay: Inhibition of 17beta-HSD2 in human placental microsomal fraction using E2/NAD+ as substrate/cofactor at 1 uM after 20 mins by HPLC analysis; conditions: Placenta
T1 sequence (whole entry): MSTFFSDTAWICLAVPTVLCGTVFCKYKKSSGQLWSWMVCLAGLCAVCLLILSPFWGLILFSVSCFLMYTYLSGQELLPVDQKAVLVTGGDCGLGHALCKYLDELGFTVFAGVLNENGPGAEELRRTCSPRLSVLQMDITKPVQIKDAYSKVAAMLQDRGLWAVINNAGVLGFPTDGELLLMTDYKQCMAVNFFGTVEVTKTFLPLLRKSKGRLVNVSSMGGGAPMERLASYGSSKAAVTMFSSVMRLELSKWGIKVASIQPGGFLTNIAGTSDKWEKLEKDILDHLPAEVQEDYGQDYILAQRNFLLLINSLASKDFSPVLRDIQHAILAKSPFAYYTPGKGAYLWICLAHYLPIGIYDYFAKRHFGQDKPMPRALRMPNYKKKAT
How it was run: (§1)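 Enzyme source is human placenta, microsomal fraction. Substrate is estradiol (E2) at 500 nM, with NAD+ as cofactor. Values are the mean of at least two determinations, with standard deviation below 20%.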

[2] = target: T2, 17-beta-hydroxysteroid dehydrogenase type 1 (Homo sapiens) (UniProt P14061); assay: Inhibition of 17beta-HSD1 in human placental cytosolic fraction using E1/NADH as substrate/cofactor at 1 uM after 10 mins by HPLC analysis
T2 sequence (whole entry): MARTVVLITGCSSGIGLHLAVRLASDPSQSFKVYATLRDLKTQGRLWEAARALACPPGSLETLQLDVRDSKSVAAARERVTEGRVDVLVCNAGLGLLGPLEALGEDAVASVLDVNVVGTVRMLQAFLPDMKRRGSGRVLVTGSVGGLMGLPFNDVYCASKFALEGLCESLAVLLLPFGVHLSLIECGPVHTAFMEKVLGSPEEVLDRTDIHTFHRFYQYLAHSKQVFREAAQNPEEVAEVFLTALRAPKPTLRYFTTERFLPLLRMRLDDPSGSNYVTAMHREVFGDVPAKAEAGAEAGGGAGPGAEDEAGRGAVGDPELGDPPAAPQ
How it was run: (§2)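 Enzyme source is human placenta, cytosolic fraction. Substrate is estrone (E1) at 500 nM, with NADH as cofactor. Values are the mean of at least two determinations, with standard deviation below 20%.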

[3] = target: T3, 17-beta-hydroxysteroid dehydrogenase type 1 (Homo sapiens, UniProt P14061); assay: Inhibition of 17beta-HSD1 in human placental cytosolic fraction using E1/NADH as substrate/cofactor after 10 mins by HPLC analysis; how it was run: as §2
T3 sequence (P14061 whole entry): T2 sequence (whole entry)

[4] = Cytotoxicity against HEK293 cells assessed as cell viability after 66 hrs by MTT assay; type: cell-based; conditions: human, read-out: LD50
Homo sapiens = organism: Homo sapiens; assay: Selectivity ratio of IC50 for 17beta-HSD1 in human placental cytosolic fraction to IC50 for 17beta-HSD2 in human placental microsomal fraction
[5] = target: T4, 17-beta-hydroxysteroid dehydrogenase type 2 (Homo sapiens, UniProt P37059); assay: Inhibition of 17beta-HSD2 in human placental microsomal fraction using E2/NAD+ as substrate/cofactor after 20 mins by HPLC analysis; set-up: species or system Placenta; how it was run: as §1
T4 sequence (P37059 whole entry): T1 sequence (whole entry)

[6] = Half life in human liver S9 fraction at 1 uM after 5 to 60 mins by LC-MS/MS analysis; type: ADME, subcellular
[7] = Cytotoxicity against HEK293 cells assessed as cell viability at 6.25 uM after 66 hrs by MTT assay; type: cell-based; conditions: human, read-out: Activity

Row | inhibition [1] | inhibition [2] | SMILES | further results
1 | 27% | inactive | O=C(c1cccc(O)c1)N1CCN(c2ccccc2)CC1 | –
2 | 59% | inactive | Cc1cccc(N(C)C(=O)c2ccc(Oc3ccccc3)cc2)c1 | IC50 [3]: Not Active
3 | inactive | inactive | COc1cccc(C(=O)N2CCN(c3cccc(OC)c3)CC2)c1 | –
4 | 55% | inactive | Cc1cccc(N(C)C(=O)c2ccc(Oc3ccccc3C)cc2)c1 | IC50 [3]: Not Active
5 | – | – | Cc1ccc(Oc2ccc(C(=O)N(C)c3cccc(C)c3)cc2)cc1 | CC50 at 66 h [4]: 25 µM; IC50 ([3]; read-out: IC50): 26.3 µM; Ratio IC50 (Homo sapiens): 168; IC50 [5]: 160 nM
6 | – | – | Cc1cccc(Oc2ccc(C(=O)N(C)c3cccc(C)c3)cc2)c1 | CC50 at 66 h [4]: 25 µM; IC50 ([3]; read-out: IC50): 16.1 µM; Ratio IC50 (Homo sapiens): 54; IC50 [5]: 300 nM
7 | 51% | 13% | COc1cccc(N(C)C(=O)c2ccc(Oc3ccc(Cl)cc3)cc2)c1 | –
8 | 43% | inactive | COc1cccc(N(C)C(=O)c2ccc(Oc3ccc([N+](=O)[O-])cc3)cc2)c1 | IC50 [3]: Not Active
9 | inactive | inactive | COc1cccc(C(=O)N2CCN(c3cccc(C)c3)CC2)c1 | –
10 | – | – | COc1cccc(N(C)C(=O)C2CCC(c3ccc(Cl)cc3)CC2)c1 (stereo unspecified) | CC50 at 66 h [4]: > 12.5 µM; IC50 ([3]; read-out: IC50): 60.1 µM; Ratio IC50 (Homo sapiens): 209; IC50 [5]: 290 nM
11 | 16% | inactive | COc1cccc(C(=O)N2CCN(c3ccc(C)cc3)CC2)c1 | –
12 | 27% | inactive | Cc1cccc(N2CCN(S(=O)(=O)c3cccc(O)c3)CC2)c1 | –
13 | 16% | inactive | COc1cccc(S(=O)(=O)N2CCN(c3cccc(C)c3)CC2)c1 | –
14 | – | – | COc1ccc(Oc2ccc(C(=O)N(C)c3cccc(OC)c3)cc2)cc1 | CC50 at 66 h [4]: 25 µM; IC50 ([3]; read-out: IC50): 9.6 µM; Ratio IC50 (Homo sapiens): 31; IC50 [5]: 310 nM
15 | 16% | inactive | Cc1cccc(N2CCN(C(=O)c3cccc(O)c3)CC2)c1 | –
16 | 15% | inactive | COc1cccc(S(=O)(=O)N2CCN(c3ccc(F)c(OC)c3)CC2)c1 | –
17 | inactive | inactive | COc1cccc(N2CCN(S(=O)(=O)c3cccc(OC)c3)CC2)c1 | –
18 | 43% | inactive | CN(C(=O)c1ccc(Oc2ccc(O)cc2)cc1)c1cccc(O)c1 | IC50 [3]: Not Active
19 | inactive | inactive | Cc1ccc(N2CCN(C(=O)c3cccc(O)c3)CC2)cc1 | –
20 | 48% | inactive | O=S(=O)(c1cccc(O)c1)N1CCN(c2ccc(F)c(O)c2)CC1 | –
21 | 25% | inactive | O=S(=O)(c1cccc(O)c1)N1CCN(c2cccc(O)c2)CC1 | –
22 | 14% | inactive | COc1cccc(C(=O)N2CCN(c3ccccc3)CC2)c1 | –

Row | SMILES | inhibition [1] | inhibition [2] | further results
23 | COc1cccc(N(C)C(=O)c2ccc(-c3ccc(C)c(C)c3)cc2)c1 | 75% | – | half-life at 1 µM [6]: 107 min; viability at 66 h, 6.25 µM [7]: 34%; CC50 at 66 h [4]: < 6.25 µM; Ratio IC50 (Homo sapiens): 44

Source: ChEMBL document CHEMBL3739412, “Addressing cytotoxicity of 1,4-biphenyl amide derivatives: Discovery of new potent and selective 17β-hydroxysteroid dehydrogenase type 2 inhibitors” (Bioorg Med Chem Lett, 2016)
